Measurements published in article PMC3712647 (European journal of medicinal chemistry, 2013).
Read-outs that look alike come from different tables or passages of the source.

Legend:
[1] = system: full NCI 60 cell panel; test: NCI 60 five-concentration screen, panel mean; format: cell-based; settings: Homo sapiens, 48 h; for IC (TGI): read-out: TGI MG-MID; for GI50: read-out: GI50 MG-MID; for CC50: read-out: LC50 MG-MID
[2] = system: Breast; test: cells; format: cell-based; settings: Homo sapiens, 48 h, read-out: TGI Breast
[3] = system: Nox4 in B1647 cells; test: Intracellular ROS after Nox2 silencing in B1647 cells; format: cell-based, human; settings: siRNA against Nox2, 50 nM
[4] = system: Nox4; test: Nox4 expression by Western blotting in B1647 cells; format: cell-based, human; settings: 24 h treatment; 10 µM
Procedure, shortened: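 B1647 cells were treated 24 h, then lysed 15 min on ice (1% Igepal, 150 mM NaCl, 50 mM Tris–HCl, 5 mM EDTA, protease inhibitors, orthovanadate, pH 8.0). 40 µg protein/lane ran on 10% SDS-PAGE and was transferred to nitrocellulose (100 V, 90 min). Blots were blocked in 5% milk in TBS/Tween, probed overnight at 4 °C with anti-Nox4 and anti-β-tubulin, then HRP secondaries, with luminol detection.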

[5] = system: Leukemia; test: cells; format: cell-based; settings: Homo sapiens, 48 h, read-out: TGI Leukemia
[6] = system: Melanoma; test: NCI 60 five-concentration screen, melanoma subpanel; format: cell-based; settings: Homo sapiens, 48 h, read-out: TGI Melanoma
[7] = system: Nox4 in B1647 cells; test: Intracellular ROS level; format: cell-based, human; settings: 30 min treatment at 5 or 10 µM
Procedure, shortened: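 Human AML B1647 cells grown in IMDM with 5% human serum (37 °C, 5% CO₂) were treated 30 min with test compound in DMSO. Cells (1 × 10⁶/mL) were washed twice in PBS and loaded with 5 µM DCFH-DA for 20 min at 37 °C. Oxidized DCF fluorescence was read in a multiwell plate reader.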

[8] = system: Renal; test: NCI 60 five-concentration screen, renal subpanel; format: cell-based; settings: Homo sapiens, 48 h, read-out: TGI Renal
[9] = system: Ovarian; test: cells; format: cell-based; settings: Homo sapiens, 48 h, read-out: TGI Ovarian
[10] = system: cells; test: Cell cycle effect; format: cell-based; settings: data not presented
[11] = system: Prostate; test: cells; format: cell-based; settings: Homo sapiens, 48 h, read-out: TGI Prostate
[12] = system: NSCLC; test: NCI 60 five-concentration screen, NSCLC subpanel; format: cell-based; settings: Homo sapiens, 48 h, read-out: TGI NSCLC
[13] = system: CNS; test: cells; format: cell-based; settings: Homo sapiens, 48 h, read-out: TGI CNS
[14] = system: Colon; test: NCI 60 five-concentration screen, colon subpanel; format: cell-based; settings: Homo sapiens, 48 h, read-out: TGI Colon
[15] = system: full NCI 60 cell panel; test: NCI 60 Cell One-Dose Screen; format: cell-based

| Compound | IC (TGI) [1] [µM] | IC (TGI) [2] [µM] | GI50 [1] [µM] | IC (TGI) [5] [µM] | IC (TGI) [6] [µM] | CC50 [1] [µM] | IC (TGI) [8] [µM] | IC (TGI) [13] [µM] | IC (TGI) [14] [µM] | also measured |
| --- | --- | --- | --- | --- | --- | --- | --- | --- | --- | --- |
| COc1ccc(OC)c2c1NC(=O)/C2=C\c1cc(OC)c(OC)c(OC)c1 [Compound 3] | 19.5 | 19 | – | – | – | – | – | – | – | – |
| COc1cc(/C=C2\C(=O)Nc3ccc(Br)cc32)cc(OC)c1OC [Compound 5] | 67.6 | – | 7.9 | 49 | 76 | – | – | – | – | ROS production in Nox2 silenced cells vs scrambled cells [3]: inhibited ROS production to the same extent; Nox4 expression [4]: downregulate Nox4 expression; ROS generation [7]: partially inhibited |
| COc1cc(/C=C2\C(=O)Nc3ccc(N(C)C)cc32)cc(OC)c1OC [Compound 6] | 32.4 | – | 2.8 | 9.3 | – | 89.1 | 49 | – | – | IC (TGI) [9]: 32.4 µM |
| COc1cc(/C=C2/C(=O)Nc3cc(C)c(O)cc32)cc(OC)c1OC [Compound 7] | 20.9 | – | 4.3 | 8.7 | – | 69.2 | – | – | – | ROS production in Nox2 silenced cells vs scrambled cells [3]: inhibited ROS production to the same extent; Nox4 expression [4]: downregulate Nox4 expression; ROS generation [7]: partially inhibited |
| COc1cc(/C=C2\C(=O)Nc3cc(Cl)ccc32)cc(OC)c1OC [Compound 8] | 5.4 | 4.1 | 1.3 | 3.6 | 6.8 | 24 | 4.9 | 5 | 5.4 | proportion of cells in G2/M [10]: increased proportion of cells in G2/M; IC (TGI) [11]: 5.4 µM; IC (TGI) [12]: 8.3 µM; IC (TGI) [9]: 5.4 µM |
| COc1cc(/C=C2\C(=O)Nc3cc(OC(F)(F)F)ccc32)cc(OC)c1OC [Compound 9] | 12.3 | 8.7 | 2.7 | – | – | – | – | 7.4 | – | – |
| COc1cc(/C=C2/C(=O)N(C)c3ccc(O)cc32)cc(OC)c1OC [Compound 10] | 17.4 | – | 4.4 | 8.3 | – | – | – | 17.4 | – | IC (TGI) [11]: 6.3 µM |
| COc1ccc2c(c1)/C(=C\c1cc(OC)c(OC)c(OC)c1)C(=O)N2C [Compound 11] | 21.9 | 21.9 | – | 7.6 | 21.9 | 89.1 | 24 | – | – | – |
| COc1cc(/C=C2\C(=O)N(C)c3ccc(Cl)cc32)cc(OC)c1OC [Compound 12] | 21.4 | – | 4.5 | – | 21.4 | – | 24 | – | – | – |
| COc1cc(/C=C2\C(=O)N(Cc3ccc(Cl)cc3)c3ccccc32)cc(OC)c1OC [Compound 13] | 10.7 | – | 2.6 | 4.9 | 8.9 | 41.7 | 10.7 | – | 5.9 | IC (TGI) [11]: 7.6 µM |
| COc1ccc(CN2C(=O)/C(=C\c3cc(OC)c(OC)c(OC)c3)c3ccccc32)cc1 [Compound 14] | 9.3 | – | 2.1 | – | 4.5 | 35.5 | 9.1 | – | 3.6 | IC (TGI) [12]: 9.3 µM |
| COc1ccc(CN2C(=O)/C(=C/c3cc(OC)c(OC)c(OC)c3)c3cc(OC)ccc32)cc1 [Compound 15] | 8.9 | – | – | – | 5.7 | 34.7 | 8.9 | 7.4 | 3.8 | IC (TGI) [9]: 8.9 µM |
| COc1ccc2c(c1)C(=Nc1cc(OC)c(OC)c(OC)c1)C(=O)N2 [Compound 18] | – | – | – | – | – | – | – | – | – | cytotoxic activity in the preliminary one-dose test [15]: lack of cytotoxic activity |
| COc1cc(/N=C2\C(=O)N(Cc3ccccc3)c3ccccc32)cc(OC)c1OC [Compound 19] | – | – | – | – | – | – | – | – | – | growth inhibition in the one-dose screen ([15]; RXF 393, CCRF-CEM, RPMI-8226 and HOP-92 cells, 10^−5 M, data not shown): growth inhibition; cytotoxic activity in the preliminary one-dose test ([15]; single concentration 10^−5 M, 48 h incubation): lack of cytotoxic activity |
| CC[C@]1(O)C[C@H]2CN(CCc3c([nH]c4ccccc34)[C@@](C(=O)OC)(c3cc4c(cc3OC)N(C=O)[C@H]3[C@@](O)(C(=O)OC)[C@H](OC(C)=O)[C@]5(CC)C=CCN6CC[C@]43[C@@H]65)C2)C1 [Vincristine, reference compound] | 10 | 7.9 | – | 15.8 | 7.9 | – | 19.9 | 6.3 | 4 | IC (TGI) [11]: 6.3 µM; IC (TGI) [12]: 15.8 µM; IC (TGI) [9]: 19.9 µM |
